In the library only some 2.7% were active in any assay of this set; here they are far more common.
Hep lipid drop: hepatic lipid droplet formation modulation | inhibition, % at 6.5 µM | actives 0.4% (n = 240,000) | AML12 mouse hepatocytes, oleate lipid droplets, BODIPY imaging;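 active = lipid droplet intensity inhibited by at least 50%, with more than 500 cells counted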
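System: AML12 hepatocytes (mouse). Probe or stimulus: oleic acid at 100 µM to induce lipid droplet formation. Times: overnight treatment with compound plus oleate. Detection: Image-based BODIPY and DAPI two-channel analysis. Evaluation: percent inhibition of filter-corrected integrated lipid droplet intensity per well.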
MC4R antagonist: blocks human MC4R cAMP signaling; MC4R-expressing cells, MTII-stimulated cAMP, LANCE TR-FRET; AID 540295; inhibition, % at 6.5 µM; actives 0.48% (n = 360,000); P32245;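 active = inhibition above its plate's cutoff, the mean of tested wells on that plate plus 3 SD, cut at about 29% in these data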;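 also: 0% = Melanotan II alone and 100% = Melanotan II plus saturating MCL0020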
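Test system: U2OS cells stably expressing human melanocortin 4 receptor (MC4R); also added: Melanotan II challenge; compound: 6.5 µM single dose; timing: 30-min compound preincubation, 1-h Melanotan II challenge, 1-h detection, room temperature; signal: Eu-cAMP/anti-cAMP TR-FRET, emission 671 nm; repeats: one well per compound, no replicates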
NTR1 agonist: activates human neurotensin receptor 1; activation, % at 20 µM; actives 0.17% (n = 330,000); NTR1-U2OS beta-arrestin-GFP spot imaging, agonist mode;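 active = activation at or above 40% of the spot to cytoplasm intensity ratio, with at least 20 cells analyzed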;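 also: 0% = DMSO without peptide and 100% = 100 nM NTR1 peptide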
Target sequence (P30989 whole entry, looked up): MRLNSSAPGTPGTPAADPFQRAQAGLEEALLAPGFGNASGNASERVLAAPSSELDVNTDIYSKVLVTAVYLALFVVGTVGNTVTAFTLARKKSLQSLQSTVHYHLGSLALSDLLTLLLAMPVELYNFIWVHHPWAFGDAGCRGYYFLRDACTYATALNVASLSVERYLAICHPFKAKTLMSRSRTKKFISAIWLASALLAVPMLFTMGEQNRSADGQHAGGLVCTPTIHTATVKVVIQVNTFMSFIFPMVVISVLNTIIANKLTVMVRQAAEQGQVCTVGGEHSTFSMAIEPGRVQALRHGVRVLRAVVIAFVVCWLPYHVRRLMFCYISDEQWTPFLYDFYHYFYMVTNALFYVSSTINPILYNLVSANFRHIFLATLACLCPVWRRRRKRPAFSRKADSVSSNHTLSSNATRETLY
PREPL inhibitor: human PREPL enzyme inhibition | Q4J6C6 | inhibition, % at 5.96 µM | recombinant PREPL, fluorescence polarization activity-based probe | actives 0.68% (n = 320,000); in the data active = inhibition above about 43%;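 also: 0% = enzyme with DMSO and 100% = wells lacking enzyme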
MC4R ag barr: human MC4R agonism via beta-arrestin | activation, % at 8.9 µM | U2OS MC4R beta-arrestin complementation, luminescence; percent of melanotan II response, DMSO zero | actives 0.98% (n = 360,000) | AID 540308 | P32245;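 active = activation above a per-plate cutoff, the mean activation of sample wells on that plate plus 3 SD, cut at about 8% in these data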
m5-HT2A agonist: mouse HTR2A agonism via beta-arrestin recruitment. activation, % at 7.6 µM. AID 624169. CHO-K1 mHTR2A beta-arrestin complementation, luminescence; percent of 30 µM serotonin response. P35363. actives 0.66% (n = 360,000);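 active = activation above a run cutoff, the mean activation of all tested compounds plus 3 SD, cut at about 14% in these data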;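 also: 0% = plate median of compound wells and 100% = 30 µM serotonin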
MC4R barr ag: human MC4R beta-arrestin agonism confirmation; shares compounds with MC4R ag barr; U2OS MC4R beta-arrestin recruitment, luminescence; scaled DMSO 0%, Melanotan II 100%; activation, % at 8.9 µM; actives 31% (n = 2,400); AID 602192;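 active = mean activation across replicates above the hit cutoff set in the earlier primary screen, cut at about 8% in these data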
MOR DOR agonist: activates mu-delta opioid heterodimer, MC4R agonist counter-screen; shares compounds with MC4R ag barr; actives 5.8% (n = 2,400); activation, % at 9.2 µM; U2OS PathHunter beta-arrestin, beta-gal luminescence; percent of deltorphin B response, DMSO zero;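 active = mean activation across replicates exceeds the hit threshold derived in the earlier primary screen, cut at about 18% in these data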;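 also: 100% = deltorphin B at 0.9 µM final and 0% = DMSO alone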
* = called active by the depositor; / = not tested or not shown.

SMILES	Hep lipid drop	MC4R antagonist	NTR1 agonist	PREPL inhibitor	MC4R ag barr	m5-HT2A agonist	MC4R barr ag	MOR DOR agonist
CCC(C)Sc1nc2c(cnn2-c2ccc(C)cc2)c(=O)[nH]1 (stereo unspecified)	-0.8	-5.1	1.5	1.9	-1.3	-1.4	/	/
COc1cc(CNCc2ccccn2)ccc1OCC(N)=O	/	-1.9	0.3	16.3	0.8	-1.1	/	/
O=C(CCN1C(=O)/C(=C\c2ccccc2F)SC1=S)Nc1ccc(C(=O)O)c(O)c1	-0.8	10.7	0.8	37.5	-2.9	-1.5	/	/
CCOc1ccc2nc(NC(=O)CS(=O)(=O)c3ccc(C)cc3)sc2c1	12.2	-10.1	1.6	2.6	11.1*	0.2	4.9	8.3
O=C(OCC(=O)N1CCN(C(=O)c2ccco2)CC1)c1ccccc1OCc1ccc(Cl)cc1	/	4.8	1.8	23.1	-1.3	-5.5	/	/
O=C(Nc1ccc(NC(=O)c2sc3ccccc3c2Cl)cc1Cl)c1ccco1	/	0.2	1.5	-9.7	35.7*	0.4	8.8*	2.5
CCc1ccc(C2CC(c3ccccc3Cl)Nc3nc(N)nn32)cc1 (stereo unspecified)	5.1	6.8	10.4	34.5	18.7*	0.7	13.7*	4.0
COc1cc(C(=O)NCCCC2CCCC2)ccc1OC1CCN(C(C)=O)CC1	-12.4	4.8	0.8	/	-4.0	-6.7	/	/
Cc1ccc(C(=O)Nc2oc(-c3ccccc3)cc2C#N)cc1	11.6	4.8	3.2	-3.5	12.4*	-2.7	4.3	4.2
CCOc1cc(C)c(C(C)C)cc1S(=O)(=O)n1cnc(C)c1	-15.4	-18.5	5.7	16.9	0.1	-6.2	/	/
c1ccc(-c2cc(-c3nn4c(-c5ccco5)nnc4s3)c3ccccc3n2)cc1	-5.4	9.7	18.1	7.2	9.7*	-1.6	5.7	3.3
COc1ccccc1-c1cc(C(=O)Nc2cc(C)nn2-c2ccccc2)no1	0.9	2.0	2.0	0.6	9.9*	-7.7	-2.4	4.5
Cc1ccc(-n2ccc(=O)c(C(=O)Nc3ccc(S(=O)(=O)Nc4nccs4)cc3)n2)cc1	-4.4	13.9	-0.6	42.9	-1.9	-0.6	/	/
CCCCOc1ccc(C(=O)Nc2ccc(SC(F)F)cc2)cc1OC	16.5	7.7	0.0	4.5	9.9*	0.1	15.8*	7.3
O=S(=O)([O-])C(c1ccccc1)[n+]1ccccc1 (stereo unspecified)	/	3.9	10.0	-12.6	-1.5	6.5	/	/
C#CCN1C(=O)S/C(=C\c2ccc(N3CCOCC3)cc2C)C1=O	2.4	6.0	-1.0	3.0	11.3*	-2.4	-2.7	3.1
CN(CC(=O)NCc1ccc(F)cc1)S(=O)(=O)c1ccc(Br)s1	6.3	6.8	1.5	-9.8	1.8	-7.2	/	/
O=C(COC(=O)c1c(Cl)ccc(Cl)c1Cl)NCC1CCCO1 (stereo unspecified)	/	-1.1	0.7	21.2	-0.4	13.0	/	/
CCOc1ccc(C2CC(c3ccc(CC)cc3)Nc3nc(N)nn32)cc1 (stereo unspecified)	-13.1	10.4	1.5	29.4	10.3*	-1.3	7.8	2.9
c1ccc(-c2sc3ccccc3c2-c2ccc(OCCN3CCCC3)cc2)cc1	/	-2.3	8.2	1.7	13.7*	-11.8	32.0*	9.9
O=C(Nc1ccc2ccccc2c1)c1ccc(Cl)cc1Cl	1.7	15.7	11.1	7.8	12.2*	-4.3	2.3	5.2
C=CCc1ccc(O)c(-c2cc(CC=C)ccc2O)c1	-12.5	7.4	1.6	2.9	9.7*	1.6	5.2	8.6
COc1ccccc1CNCC(O)Cn1c2ccccc2c2ccccc21 (stereo unspecified)	11.2	3.5	4.8	8.8	10.2*	10.2	20.5*	20.9*
Cc1ccc(S(=O)(=O)N2[C@@H](c3ccc(Cl)cc3)C(C(=O)O)=CC[C@H]2c2cccc(Cl)c2)cc1	/	6.8	2.0	1.5	-1.8	6.8	/	/
CCn1cc(Cl)c(C(=O)N2N=C(c3ccc4ccccc4c3)CC2c2ccccc2O)n1 (stereo unspecified)	36.5	17.1	21.6	-1.3	20.3*	5.0	4.3	9.7
SMILES	Hep lipid drop	MC4R antagonist	NTR1 agonist	PREPL inhibitor	MC4R ag barr	m5-HT2A agonist	MC4R barr ag	MOR DOR agonist
CC1=CC(C)(C)n2c(O)c(N=NC(N)=S)c3cccc1c32	-13.8	9.3	0.1	5.3	10.9*	2.9	0.7	2.7
O=C(CCCCCn1c(=S)[nH]c2ccc(N3CCOCC3)cc2c1=O)NCCc1ccccc1	-23.8	4.5	3.2	21.4	18.4*	-1.7	-0.2	18.3*
CCOc1ccc(-n2nnnc2SCC(=O)c2ccccc2)cc1	/	10.3	3.4	-14.2	16.0*	5.7	-2.8	1.6
O=C(c1cccs1)N1N=C(c2ccccc2)CC1c1ccccc1O (stereo unspecified)	2.9	-3.3	22.0	-4.8	13.1*	10.0	8.0	4.9
Cc1ccc(SCc2ccc(C(=O)Nc3cccc([N+](=O)[O-])c3C)cc2)cc1	/	3.5	8.9	20.5	23.0*	-17.4	5.9	4.7
COc1ccc(NC(=O)NNC(=O)COc2ccc([N+](=O)[O-])c(C)c2)cc1OC	6.0	-2.2	2.3	5.5	-1.3	-0.7	/	/
N#C/C(=C/c1cn(CC(=O)O)c2ccccc12)C(=O)NCc1ccccc1	-2.4	-0.9	-0.5	12.2	-0.9	-2.2	/	/
CC(C)[C@H](NC(=O)c1ccco1)C(=O)Nc1ccc(OC(F)F)cc1	2.7	7.3	-0.9	-5.1	-2.1	1.6	/	/
Cc1ccc(NC(=O)c2cc(NC(=O)c3ccco3)ccc2N2CCCCC2)cc1	/	20.2	-0.6	11.7	17.7*	-3.2	6.2	6.8
CCOC(=O)c1ccc(NC(=O)N2CCN(C(=O)C3CCCO3)CC2)cc1 (stereo unspecified)	6.1	0.5	-1.4	11.0	-1.2	-3.6	/	/
CSc1ncc(CN2CCc3c([nH]c4ccccc34)C2c2cccc(O)c2)cn1 (stereo unspecified)	0.5	2.6	5.0	-1.0	-1.1	-1.9	/	/
CCCn1cnnc1CNC(=O)C1CCC(=O)N(CCCc2ccccc2)C1 (stereo unspecified)	-15.1	14.2	-1.4	2.5	0.2	-3.0	/	/
O=C(CCN1C(=O)/C(=C/c2ccccc2)SC1=S)Nc1cccnc1	-15.1	14.1	6.2	-11.3	11.2*	-2.0	2.0	6.1
